Measurements published in ChEMBL document CHEMBL1138329, “Pharmacokinetic/pharmacodynamic model-guided identification of hypoxia-selective 1,2,4-benzotriazine 1,4-dioxides with antitumor activity: the role of extravascular transport” (J Med Chem, 2007).

How the values were obtained:
HT-29 [1] = assay: Cytotoxicity against human HT29 cells under hypoxic conditions after 4 hrs; format: functional, cell-based; conditions: HT-29, 4 h
SiHa [2] = assay: Ratio of IC50 for SiHa cells under oxic conditions to hypoxic conditions after 4 hrs; format: functional, Homo sapiens
HT-29 [3] = assay: Ratio of IC50 for HT29 cells under oxic conditions to hypoxic conditions after 4 hrs; format: functional, Homo sapiens
HT-29 [4] = assay: Diffusion coefficient, D in HT29 multicellular layers; format: ADME, cell-based; conditions: human
Method in brief: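 HT29 multicellular layers were grown 3 days on collagen-coated Teflon membranes, equilibrated 60 min under 95% O2/5% CO2 at 37 °C, then placed in a diffusion chamber. Donor and receiver were sampled up to 5 h and assayed by HPLC. D came from fitting both profiles to a Fickian model with membrane and MCL in series, corrected by support-only Ds.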

SiHa [5] = assay: Cytotoxicity against human SiHa cells under hypoxic conditions after 4 hrs; format: functional, cell-based
HT-29 [6] = assay: Effect on human HT29 cells under hypoxic conditions assessed as drug level causing 10% clonogenic survival; format: functional
Method in brief: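 HT29 suspensions (1 or 2 × 10^6 cells/mL) in serum-free medium were stirred under 5% CO2/95% N2 for 90 min. Drug was added from deoxygenated DMSO stock at a level giving about 10% survival at 1 h, and samples were taken up to 3 h. Clonogenic survival (14 days, methylene blue) was fitted with the HPLC concentration–time data, and the 10% survival exposure was interpolated.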

[7] = Solubility in culture medium in presence of 5% fetal calf serum; format: physicochemical; conditions: culture medium with 5% fetal calf serum
Mus musculus = assay: Toxicity in ip dosed CD1 mouse; format: organism-based; conditions: in vivo
Method in brief: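 MTD in CD-1 homozygous nude mice after single i.p. doses (HCl salts in saline, 5% DMSO/saline or lactate buffer pH 4.0), escalated in 1.33-fold increments. MTD taken as the highest dose causing no death, no body weight loss >15% and no other severe morbidity in any of 6 mice.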

[8] = Half life in CD1 mouse at 316 umol/kg, ip; format: ADME, organism-based; conditions: in vivo
Method in brief: (§1)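 Single i.p. dose to CD-1 homozygous nude mice, drug as HCl salt in 0.9% saline, 5% DMSO/saline or lactate buffer (pH 4.0). Plasma total drug measured by HPLC at 75 or 100% of MTD (MTD from 1.33-fold dose steps, 6 mice). Noncompartmental analysis gave AUC, Cmax and t1/2.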

[9] = Cmax in CD1 mouse at 316 umol/kg, ip; format: ADME, organism-based; set-up: dose 316 umol/kg, route intraperitoneal; conditions: in vivo; method in brief: as §1
[10] = AUC in CD1 mouse at 316 umol/kg, ip; format: ADME, organism-based; conditions: plasma; method in brief: as §1

| Structure (SMILES) | IC50 (HT-29 [1]) [nM] | Ratio IC50 (SiHa [2]) | Ratio IC50 (HT-29 [3]) | D (HT-29 [4]) [cm²/s] | IC50 (SiHa [5]) [nM] | Activity (HT-29 [6]) [µM·h] | solubility [7] [mM] | MTD (Mus musculus) [µmol/kg] | half-life [8] [min] | Cmax [9] [µM] | AUC [10] [µM·h] |
| --- | --- | --- | --- | --- | --- | --- | --- | --- | --- | --- | --- |
| CN(C)CCCNc1n[n+]([O-])c2ccccc2[n+]1[O-] | 3400 | 82 | 49 | 1.87e-07 | 2300 | 7.8 | 38 |  |  |  |  |
| CCN(CC)CCNc1n[n+]([O-])c2ccc(C(C)(C)C)cc2[n+]1[O-] | 4300 | 90 | 37 |  | 900 | 33.1 | > 48 |  |  |  |  |
| COc1ccc2c(c1)[n+]([O-])c(NCCN1C(C)CCCC1C)n[n+]2[O-] (centres undefined) | 3900 | 121 | 34 |  | 1000 | 26.1 | 29 |  |  |  |  |
| CCCN(CCC)CCNc1n[n+]([O-])c2ccc(C)cc2[n+]1[O-] | 2700 | 149 | 108 | 1.48e-06 | 600 | 38.6 | 38 | 421 | 17.3 | 3.8 | 2.6 |
| CC(C)(C)c1ccc2c(c1)[n+]([O-])c(NCCN1CCCCC1)n[n+]2[O-] | 4000 | 121 | 31 | 1.5e-06 | 600 | 30.3 | 28 |  |  |  |  |
| CC(C)(C)c1ccc2c(c1)[n+]([O-])c(NCCN1CCOCC1)n[n+]2[O-] | 61200 | 55 | 13 |  | 10900 |  | 1.8 |  |  |  |  |
| [O-][n+]1nc(NCCN2CCCC2)[n+]([O-])c2ccccc21 | 600 | 132 | 70 |  | 200 | 3.6 | 61 |  |  |  |  |
| Cc1ccc2c(c1)[n+]([O-])c(NCCCN1CCC(C#N)C1)n[n+]2[O-] (centres undefined) | 14100 | 54 | 54 |  | 9200 | 62.2 | 49 |  |  |  |  |
| [O-][n+]1nc(NCCN2CCCCC2)[n+]([O-])c2cc(Cl)ccc21 | 400 | 18 | 19 | 1.1e-06 | 200 |  | 3.2 |  |  |  |  |
| CCN(CC)CCNc1n[n+]([O-])c2ccc(C)cc2[n+]1[O-] | 1000 | 35 | 51 |  | 300 | 8.3 | > 49 |  |  |  |  |
| CCc1ccc2c(c1)[n+]([O-])c(NCCN1CCCCC1)n[n+]2[O-] | 1500 | 50 | 65 |  | 1000 | 11.9 | 39 |  |  |  |  |
| CCN(CC)CCNc1n[n+]([O-])c2ccc(Cl)cc2[n+]1[O-] | 300 | 28 | 43 |  | 200 |  | 23 |  |  |  |  |
| CC(C)c1ccc2c(c1)[n+]([O-])c(NCCN(C)C)n[n+]2[O-] | 1900 | 104 | 120 |  | 1100 | 11.6 | 42 |  |  |  |  |
| CC(C)c1ccc2c(c1)[n+]([O-])c(NCCN1CCCCC1)n[n+]2[O-] | 2700 | 65 | 41 |  | 1100 | 15.2 | 18 |  |  |  |  |
| CCc1ccc2c(c1)[n+]([O-])c(NCCN(C)C)n[n+]2[O-] | 1300 | 186 | 116 |  | 500 | 6.2 | > 49 | 421 | 12.7 | 21.6 | 13.2 |
